Source: PubChem (several laboratories)
In the library only some 1.5% were active in any assay of this set; here they are far more common.
Rpn11 inh = Rpn11 (human) deubiquitinase inhibition; hit rate 0.59% among 360,000; O00487; inhibition, % at 20 µM; human 26S proteasome, Ub4-pepOG fluorescence polarization; 20S core pre-blocked with epoxomicin;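 active means inhibition at 20 µM, scaled to each plate's controls, above about 33%, limit read from the data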
Target sequence (O00487 whole entry, looked up): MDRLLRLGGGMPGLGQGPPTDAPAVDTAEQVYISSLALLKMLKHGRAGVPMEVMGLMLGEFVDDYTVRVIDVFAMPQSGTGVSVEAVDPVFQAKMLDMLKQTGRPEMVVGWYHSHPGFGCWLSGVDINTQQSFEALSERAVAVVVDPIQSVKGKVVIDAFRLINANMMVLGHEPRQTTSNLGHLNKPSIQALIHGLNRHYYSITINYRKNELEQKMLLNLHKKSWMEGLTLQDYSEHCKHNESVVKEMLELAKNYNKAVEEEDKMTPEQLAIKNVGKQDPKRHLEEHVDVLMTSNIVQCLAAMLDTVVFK
HNF4A DNA FP = change in binding of human HNF4 alpha to DNA | P41235 | HNF4a-FITC DNA binding, fluorescence polarization, 1 h | activity change, % at 10 µM | hit rate 0.3% among 360,000 | AID 1224865; in the data active means activity change above about 30%, passing the limit was not always enough
TPT1 inh = inhibitors of Candida albicans tRNA 2'-phosphotransferase TPT1; recombinant caTPT1, FP RNA substrate dephosphorylation; inhibition, % at 5 µM; hit rate 0.81% among 300,000; AID 1962;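 active means inhibition above the mean of all tested compounds plus 3 SD, set per screening campaign, cut at about 24% in these data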
CSN inh = blocks human CSN-mediated cullin deneddylation. hit rate 0.38% among 360,000. Purified CSN, SCF-Nedd8-OG deneddylation, fluorescence polarization. inhibition, % at 12.5 µM;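 active means pattern-corrected inhibition above about 35%, with an unprinted fluorescence ratio check between 0.5 and 1.5, limit read from the data, passing the limit was not always enough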
Target sequence (Q92905 whole entry, looked up, one chain of several): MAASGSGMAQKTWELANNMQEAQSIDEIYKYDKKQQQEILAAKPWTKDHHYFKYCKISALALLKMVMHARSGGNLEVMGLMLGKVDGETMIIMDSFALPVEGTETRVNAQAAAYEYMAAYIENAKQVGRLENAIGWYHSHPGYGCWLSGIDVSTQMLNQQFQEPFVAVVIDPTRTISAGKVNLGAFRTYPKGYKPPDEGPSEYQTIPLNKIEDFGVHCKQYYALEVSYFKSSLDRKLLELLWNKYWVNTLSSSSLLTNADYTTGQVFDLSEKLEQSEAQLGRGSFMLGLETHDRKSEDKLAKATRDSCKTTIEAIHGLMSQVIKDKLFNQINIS
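Test system: purified human Csn5 enzyme expressed in HEK293T cells. Amount: 0.24 nM enzyme. Reagent: SCFSkp2-Nedd8OG substrate at 10 nM final. Schedule: 90 min incubation of compound, enzyme and substrate at room temperature. Detection: fluorescence polarization. Read-out: % inhibition of substrate cleavage by Csn5.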
TPT1 inh confirm = TPT1 (C. albicans) inhibition, confirmation; hit rate 74% among 2,400; recombinant caTPT1, fluorescence polarization, RNase T1 coupled; shares compounds with TPT1 inh; inhibition, % at 5 µM;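 active means inhibition above the primary screen limit, the mean inhibition of all tested compounds plus 3 SD, cut at about 25% in these data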
RNase T1 counter = RNase T1 inhibition in TPT1 counter-screen. shares compounds with TPT1 inh. AID 2153. hit rate 83% among 2,400. RNase T1 cleavage, fluorescence polarization, 1536-well. inhibition, % at 5 µM;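 active means inhibition above the solvent-only control well mean plus 3 SD, limit set per screening run, cut at about 23% in these data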;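 further: inhibitors block cleavage so intact labeled substrate keeps polarization high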
A number is an active result; 0 = inactive; - = no result shown.

SMILES	Rpn11 inh	HNF4A DNA FP	TPT1 inh	CSN inh	TPT1 inh confirm	RNase T1 counter
COc1ccc(-n2c(O)c(/C=N/NS(=O)(=O)c3ccc(C)cc3)c3ccccc3c2=O)cc1OC	-	86.5	108.8	0	69.9	85.8
CN1/C(=C\C(=O)COc2ccc3c(c2)OCO3)C(C)(C)c2ccccc21	0	0	32.2	0	33.9	43.5
CSc1nc(-c2ccccc2)nc(SC)c1C(C)=O	0	0	26.3	0	0	0
CCCCN(C(=O)C1CC(=O)N(CCc2ccc(OC)c(OC)c2)C1)c1c(N)n(CC(C)C)c(=O)[nH]c1=O (centres undefined)	0	0	-	0	-	-
O=C1C=CC(=O)N1N(c1ccccc1)c1ccccc1	0	0	0	0	-	-
CN(C)CCN(C)C1CN(Cc2ccc([N+](=O)[O-])cc2)S(=O)(=O)C1 (centres undefined)	0	0	-	0	-	-
COC(=O)c1ccc(C2C(C(=O)c3cc4ccccc4o3)=C(O)C(=O)N2c2cc(C)on2)cc1 (centres undefined)	0	0	43.9	0	0	25.5
Cc1ccc(S(=O)(=O)Nc2c(C)cc(C)nc2Cl)cc1	0	0	0	0	-	-
CCOc1ccc(N2C(=O)CS/C2=C(\C(Cl)=C(Cl)Cl)[N+](=O)[O-])cc1	70.8	35.3	54.1	0	58.0	69.6
O=S(=O)(O)c1cc(O)c2c(O)c(N=Nc3cc(Cl)ccc3O)c(S(=O)(=O)O)cc2c1	0	0	0	0	-	-
O=[N+]([O-])c1ccc(N/N=C/c2ccccc2O)cc1	0	0	50.2	0	68.9	80.5
Nc1nc(SCc2nc3scc(-c4ccccc4)c3c(=O)[nH]2)n[nH]1	0	0	0	0	-	-
O=C(O)c1ccc(-c2sc(Nc3ccccc3)n[n+]2-c2ccc(F)cc2)cc1	0	0	0	0	-	-
O=C(O)c1ccc(/C=C2\SC(=S)N(NC(=O)c3ccccc3)C2=O)cc1	0	0	0	0	-	-
COc1ccc(-c2cnc(C(O)c3ccc(CN4CCCCC4)cc3)[nH]2)cc1 (centres undefined)	0	0	-	0	-	-
CC[n+]1c(/C=C/C=C/N(C(C)=O)c2ccccc2)sc2cc(OC)ccc21	-	-	56.1	-	75.9	81.0
O=C(CCS(=O)(=O)c1ccccc1)N1CCN(c2ccc(F)cc2)CC1	0	0	0	0	-	-
CC/C(=N\Nc1ccc([N+](=O)[O-])cc1)c1ccccc1	-	0	39.3	0	47.4	59.9
Cn1nccc1NC(=O)COCC(=O)O	0	0	0	0	-	-
CCCC(=O)N(CCN1CCOCC1)c1nc2c(F)cc(F)cc2s1	0	0	0	0	-	-
CCN(CC)c1ccc(/C=N/N2C(=O)c3ccccc3C2=O)c(O)c1	0	0	45.4	0	0	0
O=C(O)Cc1sc(N/N=C\c2ccncc2)nc1-c1ccccc1	-	0	51.6	0	43.0	50.6
COc1ccc(N/C(C)=C/C(=S)Nc2ccccc2)cc1	0	0	124.7	0	0	0
CCC(OC(=O)c1ccco1)C(=O)NCc1ccc2c(c1)OCO2 (centres undefined)	0	0	0	0	-	-
Cc1cc(N2C(=O)C(O)=C(C(=O)c3cc4ccccc4o3)C2c2cccc(Br)c2)no1 (centres undefined)	0	0	30.6	0	0	25.3
SMILES	Rpn11 inh	HNF4A DNA FP	TPT1 inh	CSN inh	TPT1 inh confirm	RNase T1 counter
CCC(Oc1ccccc1)C(=O)Nc1ccc(-c2nnc(-c3ccco3)o2)cc1 (centres undefined)	0	0	71.3	0	0	0
N#Cc1ccc(/C=C/C(=O)c2ccco2)cc1	0	0	0	0	-	-
CCc1ccc(/C(C)=N\Nc2ccc([N+](=O)[O-])cc2)cc1	0	0	81.0	0	56.3	70.9
CN(C)c1ccc(/C=C/c2nc3ccccc3c(=O)n2CCO)cc1	-	0	79.9	0	84.5	95.5
COc1ccc(N/C=C(\C=C\C#N)S(=O)(=O)c2ccccc2)cc1	0	0	0	0	-	-
O=C(Nc1csc([N+](=O)[O-])c1)Nc1ccccc1Cl	0	0	0	0	-	-
O=[N+]([O-])c1ccc(NN=Cc2ccccc2O)nc1	0	0	-	0	-	-
COCCNc1nc(NCc2cccc(OC)c2)c2sc(-c3ccccc3)cc2n1	0	0	-	0	-	-
COc1ccc(-n2c(SCC(=O)Nc3nccs3)nc3sc4c(c3c2=O)CCN(C)C4)cc1	0	0	0	0	-	-
CC1(Cc2ccc(C(F)(F)F)o2)C(=O)Nc2cc(-c3ccc(F)cc3F)ccc21 (centres undefined)	0	0	-	0	-	-
Oc1[nH]c2ccccc2c1N=Nc1ccccc1F	-	0	137.8	0	128.6	130.3
C/C(=N\Nc1ccc([N+](=O)[O-])cc1)c1ccco1	0	0	47.6	0	55.6	68.8
COc1ccccc1/C=N/NC(=O)c1ccc(NC(=O)c2cccc([N+](=O)[O-])c2)cc1	-	-	0	-	-	-
CN(C)c1ccc(/C=C(/C#N)C(=O)NCc2ccccc2)o1	-	0	176.8	0	192.5	176.2
Cc1cccc(C)c1NC(=O)CN1C(=O)NC(C)(C2CC2)C1=O (centres undefined)	0	0	-	0	-	-
O=C(NN1C(=O)CSC1=S)c1cccnc1	-	0	0	0	-	-
O=C(NCC(c1ccco1)N1CCCCC1)c1ccc(S(=O)(=O)Nc2ccccc2)cc1 (centres undefined)	0	0	0	0	-	-
CCCn1c(N)c(C(=O)CSc2nnc(C3CC3)n2Cc2ccccc2)c(=O)n(C)c1=O	0	0	-	0	-	-
O=C(NCc1n[nH]c(=S)n1-c1ccccc1)c1ccc(S(=O)(=O)N2CCOCC2)cc1	0	0	0	0	-	-
O=C(NCC(=O)N1CCCCCC1)c1ccc(Br)cc1	0	0	0	0	-	-
CCCCNC(=O)c1onc(CSc2ccc(F)c(F)c2)c1C(=O)NCCCC	0	0	0	0	-	-
COCCN1C(=O)/C(=C/c2ccc(N3CCCC3)cc2)SC1=S	-	0	133.4	0	137.8	131.3
CN(C)c1ccc(/C=C/c2nc3ccccc3c(=O)[nH]2)cc1	-	67.4	64.3	0	73.8	82.6
O=C(Nc1ccccc1-c1nc2ccccc2[nH]1)c1ccc(S(=O)(=O)N2CCCCC2)cc1	0	0	-	0	-	-
C/C(=N\Nc1ccc([N+](=O)[O-])cc1)c1ccc(N2CCOCC2)cc1	0	0	31.1	0	45.7	52.5
SMILES	Rpn11 inh	HNF4A DNA FP	TPT1 inh	CSN inh	TPT1 inh confirm	RNase T1 counter
COc1cccc2cc(C(=O)C3=C(O)C(=O)N(c4cc(C)on4)C3c3cccs3)oc12 (centres undefined)	0	0	30.8	0	0	35.5
CCN(CC)c1ncnc2c1ncn2[C@H]1CN(Cc2ccc(-c3ccccc3)cc2)C[C@@H](CO)O1	0	0	-	0	-	-
C/C(=N\Nc1ccc([N+](=O)[O-])cc1)c1ccc(N)cc1	0	0	37.4	0	33.9	46.0
COc1ccc(-n2c(O)c(/C=N/NS(=O)(=O)c3cc(C)ccc3C)c3ccccc3c2=O)cc1OC	-	0	109.2	0	94.3	97.6
Cn1cccc1/C=C1\SC(=S)N(NC(=O)c2ccccc2)C1=O	-	86.5	88.5	0	91.2	111.4
Cc1csc(C(C)N(C)C(=O)c2ccc(OC3CCN(Cc4ccccn4)CC3)cc2)n1 (centres undefined)	0	0	0	0	-	-
O=C(/C=C/c1ccnc2ccccc12)c1cccs1	0	0	0	0	-	-
Cn1cccc1/C=C1\SC(=S)N(NC(=O)c2ccc(F)cc2)C1=O	-	90.9	96.8	54.0	111.0	118.2
